Assay results from different studies.
Each line is one published result; the experiments were not run side by side.
Abl1: Tyrosine-protein kinase ABL1 (Abl1, Mus musculus, UniProt P00520)
ADORA2B: Adenosine receptor A2b (ADORA2B, Homo sapiens, UniProt P29275)
PBRM1 bromodomain: Protein polybromo-1, bromodomain (PBRM1, Homo sapiens, UniProt Q86U86)
ERBB3: Receptor tyrosine-protein kinase erbB-3 (ERBB3, Homo sapiens, UniProt P21860)
PBRM1 BD2: Protein polybromo-1, BD2 (PBRM1, Homo sapiens, UniProt Q86U86)

Structure (SMILES) | target | assay | conditions | measurement | result
Cc1cnc(NC2CCOCC2)nc1-n1cnc(C(=O)NC(CN)c2cc(F)cc(Cl)c2)c1 (stereo not drawn) | Abl1 | enzyme activity, inhibitor, radiometric | 1 µM | remaining activity | 99%
CN1CCCn2c1nc1c2c(=O)n(C)c(=O)n1C | ADORA2B | ligand displacement, radioligand | 10 µM, cell membranes | inhibition | 6%
C[S+]([O-])c1ccc(-c2nc(-c3ccncc3)c(-c3ccc(F)cc3)[nH]2)cc1 (stereo not drawn) | PBRM1 bromodomain | thermal stability, DSF | 10 µM | ΔTm | 1.33 °C
CCCCCCN1CCCn2c1nc1c2c(=O)n(C)c(=O)n1C | ADORA2B | ligand displacement, radioligand | 10 µM, cell membranes | inhibition | 9%
CCC(/C=C1\CCn2c1nc(=O)c1ccc(O)cc12)CC | PBRM1 bromodomain | thermal stability, DSF | 100 µM | ΔTm | -0.42 °C
CCCOc1ccc(OC)c(F)c1C(=O)c1ccc(C(=O)N[C@@H]2CNC[C@H]2NC(=O)c2ccc3[nH]ncc3c2)cc1 | Serine/threonine-protein kinase Sgk1 (SGK1, Homo sapiens, UniProt O00141) | enzyme activity, inhibitor | 10 µM | remaining activity | 1%
Nc1ncnc2occ(-c3ccc(NC(=O)Nc4cc(C(F)(F)F)ccc4F)cc3)c12 | ERBB3 | cell-free assay, inhibitor | 20 µM | remaining signal | 73%
Oc1ccc(-c2nc(-c3ccncc3)c(-c3ccc(F)cc3)[nH]2)cc1 | Protein polybromo-1, BD1 (PBRM1, Homo sapiens, UniProt Q86U86) | thermal stability, DSF | 10 µM | ΔTm | 0 °C
CCC/C=C1\CCn2c1nc(=O)c1c(Cl)cccc12 | PBRM1 bromodomain | thermal stability, DSF | 100 µM | ΔTm | 11 °C
O=C(O)c1cccc(NC(c2ccccc2)c2ccc3ccccc3c2O)c1 (stereo not drawn) | CAAX prenyl protease 2 (Homo sapiens, UniProt Q9Y256) | enzyme activity, inhibitor | 10 µM | remaining activity | < 40%
Cc1cc2c(cc1N1C(=O)c3cccc4c(Cl)ccc(c34)C1=O)n(C)c(=O)n2C | Bromodomain-containing protein 2, BD1 (BRD2, Homo sapiens, UniProt P25440) | thermal stability, DSF | 10 µM | ΔTm | 0.3 °C
CCC(/C=C1\CCn2c1nc(=O)c1c(Cl)c(Cl)ccc12)CC | PBRM1 bromodomain | thermal stability, DSF | 100 µM | ΔTm | 2.23 °C
Cc1ccc(C(=O)Nc2ccc(CN3CCN(C)CC3)c(C(F)(F)F)c2)cc1C#Cc1cnc2cccnn12 | ERBB3 | enzyme activity, inhibitor | 23.5 nM | remaining activity | 82%
CC/C=C1\CCn2c1nc(=O)c1c(Cl)cccc12 | PBRM1 BD2 | thermal stability, DSF | 100 µM | ΔTm | -0.23 °C
Cc1cnc(Nc2ccc(OCCN3CCCC3)cc2)nc1Nc1cccc(S(=O)(=O)NC(C)(C)C)c1 | PBRM1 BD2 | thermal stability, DSF | 10 µM | ΔTm | 0.23 °C
CC(C)(C)C/C=C1\CCn2c1nc(=O)c1c(Cl)cccc12 | PBRM1 BD2 | thermal stability, DSF | 100 µM | ΔTm | 4.96 °C
NS(=O)(=O)c1ccc(Nc2nc(-c3ccc(F)cc3)c3ccccc3n2)cc1 | Bromodomain-containing protein 2, BD2 (BRD2, Homo sapiens, UniProt P25440) | binding, competition with immobilised ligand | 1 µM | remaining binding | 10%
CN(C)/C=C1\CCCn2c1nc(=O)c1c(Cl)cccc12 | PBRM1 BD2 | thermal stability, DSF | 100 µM | ΔTm | 1.44 °C
CN(C)C1CCN(CC#Cc2nn(C3CCCC3)c3nc(NCc4ccccc4)ncc23)C1 (stereo not drawn) | Tyrosine-protein kinase JAK1 (JAK1, Homo sapiens, UniProt P23458) | enzyme activity, inhibitor, FRET | 1 µM | inhibition | 0%
Cc1ccc(NC(=O)c2ccc(C)c(C(F)(F)F)c2)cc1C#Cc1nn(C2CCC(O)CC2)c2ncnc(N)c12 (stereo not drawn) | Abl1 | cell-free assay | 10 µM | remaining signal | -2%
CCC(CC)CC1CCn2c1nc(=O)c1c(Cl)cccc12 (racemic) | PBRM1 BD2 | thermal stability, DSF | 100 µM | ΔTm | 2.66 °C
